The values that follow come from ChEMBL document CHEMBL1126550, “Nanomolar-affinity, non-peptide oxytocin receptor antagonists” (J Med Chem, 1993).

One assay addresses T1, Oxytocin receptor (Rattus norvegicus, UniProt P70536).
T1 sequence (P70536 whole entry): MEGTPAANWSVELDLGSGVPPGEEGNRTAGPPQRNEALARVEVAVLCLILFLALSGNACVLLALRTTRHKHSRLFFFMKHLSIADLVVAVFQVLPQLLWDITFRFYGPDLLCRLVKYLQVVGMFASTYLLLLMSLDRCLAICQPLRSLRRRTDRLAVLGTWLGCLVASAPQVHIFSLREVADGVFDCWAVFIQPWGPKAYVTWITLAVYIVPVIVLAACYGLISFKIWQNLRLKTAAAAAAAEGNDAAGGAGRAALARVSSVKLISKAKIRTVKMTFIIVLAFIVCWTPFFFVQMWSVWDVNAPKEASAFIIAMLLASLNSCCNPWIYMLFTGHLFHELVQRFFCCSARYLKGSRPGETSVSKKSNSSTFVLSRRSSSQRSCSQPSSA
The assay is described as follows: Inhibition of radioligand [3H]oxytocin binding at the oxytocin (OT) receptor in rat uterine tissue. The method, boiled down: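 Uteri taken from rats given diethylstilbestrol dipropionate (0.3 mg/kg ip, 18–24 h before), crude membranes. 1 nM [3H]OT (30–60 Ci/mmol), equilibrium 60 min at 22 °C in 50 mM Tris-HCl, 5 mM MgCl2, 0.1% BSA, pH 7.4. Nonspecific binding with 1 mM unlabeled OT. Filtered on glass fiber. Initial single-concentration screen, then IC50 from seven concentrations by linear regression.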

The next assay concerns the target Vasopressin V1 receptor (Rattus norvegicus, UniProt P48974+P30560). The experiment in a line: Inhibition of radioligand [3H]AVP binding to the vasopressin V1 receptor in rat liver tissue. The method in brief:
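Crude membranes from male rat liver (V1 sites) competed with 1 nM [3H]AVP (80–90 Ci/mmol). Equilibrium 30 min, 30 °C, buffer 100 mM Tris-HCl, 5 mM MgCl2, 0.1% BSA, 50 μM PMSF, 50 μg/mL bacitracin, pH 8.0. 10 μM unlabeled AVP for nonspecific binding. Filtration through glass-fiber filters. IC50 from linear regression over seven concentrations.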

In a further assay the target is Vasopressin V2 receptor (Rattus norvegicus, UniProt Q00788). The experiment in a line: Inhibition of radioligand [3H]-AVP binding to the vasopressin V2 receptor in rat kidney tissue. The method, boiled down: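 [3H]AVP (80–90 Ci/mmol) at 2 nM competed on crude membranes from male rat kidney medulla (V2 sites). Equilibrium 30 min at 30 °C in 100 mM Tris-HCl, 5 mM MgCl2, 0.1% BSA, 50 μM PMSF, 50 μg/mL bacitracin, pH 8.0. Nonspecific binding with 10 μM unlabeled AVP. Glass-fiber filtration. IC50 by linear regression of % inhibition vs log concentration, seven concentrations.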
Chain of Vasopressin V2 receptor (Q00788 whole entry): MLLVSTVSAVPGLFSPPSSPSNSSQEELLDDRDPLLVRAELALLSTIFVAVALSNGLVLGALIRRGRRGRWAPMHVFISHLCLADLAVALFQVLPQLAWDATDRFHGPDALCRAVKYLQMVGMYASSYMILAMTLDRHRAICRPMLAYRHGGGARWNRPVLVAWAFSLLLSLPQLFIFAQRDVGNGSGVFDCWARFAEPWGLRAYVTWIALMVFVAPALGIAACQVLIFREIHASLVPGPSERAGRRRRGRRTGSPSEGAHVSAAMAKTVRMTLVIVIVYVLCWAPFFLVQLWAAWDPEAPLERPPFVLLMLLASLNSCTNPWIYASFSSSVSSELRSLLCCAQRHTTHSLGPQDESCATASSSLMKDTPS

`CC1(C)[C@@H]2CC[C@@]1(CS(=O)(=O)N1CCC3(CCc4ccccc43)CC1)[C@@H](NC(=O)Cc1nnn[nH]1)C2`: the IC50 (as a rule, the midpoint of a concentration-inhibition curve) on Oxytocin receptor is 220 nM; at Vasopressin V1 receptor, greater than 3000 nM; on Vasopressin V2 receptor, greater than 3000 nM.

Regarding `CC(C)[C@H](N)C(=O)NC[C@@]1(O)C[C@H]2CC[C@]1(CS(=O)(=O)N1CCC3(C=Cc4ccccc43)CC1)C2(C)C`, the half-maximal inhibitory concentration (IC50) was 43 nM on Oxytocin receptor, 290 nM at Vasopressin V1 receptor and 4900 nM at Vasopressin V2 receptor.

Take `CC1(C)[C@@H]2CC[C@@]1(CS(=O)(=O)N1CCC3(CCc4ccccc43)CC1)[C@@H](NC(=O)CCC(=O)O)C2`: the IC50 on Oxytocin receptor was 410 nM; on Vasopressin V1 receptor, greater than 3000 nM; at Vasopressin V2 receptor it was greater than 300 nM.

`CC1(C)[C@@H]2CC[C@@]1(CS(=O)(=O)N1CCC3(CCc4ccccc43)CC1)[C@@H](NC(=O)CCn1ccnc1)C2`: the 50% inhibitory concentration (IC50) was 140 nM at Oxytocin receptor, greater than 3000 nM at Vasopressin V1 receptor and greater than 3000 nM at Vasopressin V2 receptor.

Consider `CC1(C)[C@@H]2CC[C@@]1(CS(=O)(=O)N1CCC3(CCc4ccccc43)CC1)[C@@H](N1C(=O)NC(Cc3c[nH]cn3)C1=O)C2` (single isomer, unassigned; isomer A), for which the IC50 at Oxytocin receptor amounted to 16 nM; on Vasopressin V1 receptor, 600 nM; on Vasopressin V2 receptor, 2000 nM.

Turning to `CC1(C)[C@@H]2CC[C@@]1(CS(=O)(=O)N1CCC3(CCc4ccccc43)CC1)[C@@H](NC(=O)Cc1csc(N)n1)C2`, the 50% inhibitory concentration (IC50) was 170 nM on Oxytocin receptor, greater than 3000 nM on Vasopressin V1 receptor and greater than 3000 nM at Vasopressin V2 receptor.

As to `CC1(C)[C@@H]2CC[C@@]1(CS(=O)(=O)N1CCC3(CCc4ccccc43)CC1)[C@@H](NC(=O)Cc1ccncc1)C2`, the results for the IC50 on Oxytocin receptor, at Vasopressin V1 receptor and at Vasopressin V2 receptor were 120 nM, greater than 1000 nM and 10000 nM, respectively.

On to `CC1(C)[C@@H]2CC[C@@]1(CS(=O)(=O)N1CCC3(CCc4ccccc43)CC1)[C@@H](N1C(=O)NC(Cc3c[nH]cn3)C1=O)C2` (mixture of isomers), for which the IC50 at Oxytocin receptor was 15 nM; on Vasopressin V1 receptor, 580 nM; at Vasopressin V2 receptor, 1500 nM.

Take `CC1(C)[C@@H]2CC[C@@]1(CS(=O)(=O)N1CCC3(CCc4ccccc43)CC1)[C@@H](NC(=O)C(N)CCS(N)(=O)=O)C2` (some centres undefined): the half-maximal inhibitory concentration (IC50) on Oxytocin receptor came to 38 nM; on Vasopressin V1 receptor it was 4000 nM; on Vasopressin V2 receptor, 6700 nM.

With `CC1(C)[C@@H]2CC[C@@]1(CS(=O)(=O)N1CCC3(CCc4ccccc43)CC1)[C@@H](NC(=O)CCc1ccccc1)C2`, the IC50 is 530 nM at Oxytocin receptor, 10000 nM at Vasopressin V1 receptor and greater than 10000 nM on Vasopressin V2 receptor.

As for `CCOC(=O)CCC(=O)N[C@H]1C[C@H]2CC[C@]1(CS(=O)(=O)N1CCC3(CCc4ccccc43)CC1)C2(C)C`, the results for the IC50 at Oxytocin receptor, on Vasopressin V1 receptor and at Vasopressin V2 receptor were 240 nM, 16000 nM and 13000 nM, respectively.

As to `CC1(C)[C@@H]2CC[C@@]1(CS(=O)(=O)N1CCC3(CCc4ccccc43)CC1)[C@@H](NC(=O)CCC1CCCNC1)C2` (some centres undefined), the IC50 at Oxytocin receptor was found to be 30 nM; on Vasopressin V1 receptor, 710 nM; on Vasopressin V2 receptor, 5200 nM.

Turning to `CC1(C)[C@@H]2CC[C@@]1(CS(=O)(=O)N1CCC3(C=Cc4ccccc43)CC1)[C@@](O)(CCNC(=O)c1ccccc1)C2`, the concentration for half-maximal inhibition (IC50) on Oxytocin receptor worked out at 220 nM; at Vasopressin V1 receptor it was 4600 nM; at Vasopressin V2 receptor, 23000 nM.

Consider `CC1(C)[C@@H]2CC[C@@]1(CS(=O)(=O)N1CCC3(C=Cc4ccccc43)CC1)[C@@](O)(CC(=O)O)C2`, for which the IC50 at Oxytocin receptor was found to be 800 nM; at Vasopressin V1 receptor, 78000 nM; on Vasopressin V2 receptor it was 70000 nM.

Consider `CN(C)C(CCS(C)(=O)=O)C(=O)N[C@H]1C[C@H]2CC[C@]1(CS(=O)(=O)N1CCC3(CCc4ccccc43)CC1)C2(C)C` (some centres undefined), for which the IC50 on Oxytocin receptor was determined as 4.9 nM; at Vasopressin V1 receptor, 530 nM; on Vasopressin V2 receptor it was 1300 nM.

Turning to `CC1(C)[C@@H]2CC[C@@]1(CS(=O)(=O)N1CCC3(CCc4ccccc43)CC1)[C@@H](N1C(=O)CCC1=O)C2`, the IC50 was determined as 11 nM at Oxytocin receptor, 910 nM at Vasopressin V1 receptor and 1700 nM at Vasopressin V2 receptor.

Consider `CC1(C)[C@@H]2CC[C@@]1(CS(=O)(=O)N1CCC3(CCc4ccccc43)CC1)[C@@H](NC(=O)Cc1cccnc1)C2`, for which the IC50 on Oxytocin receptor was 170 nM; on Vasopressin V1 receptor it was greater than 1000 nM; at Vasopressin V2 receptor it was 10000 nM.

Consider `CC1(C)[C@@H]2CC[C@@]1(CS(=O)(=O)N1CCC3(CCc4ccccc43)CC1)[C@H](NC(=O)Cc1ccccc1)C2`, for which the IC50 on Oxytocin receptor is 1000 nM; on Vasopressin V1 receptor it was greater than 1000 nM; at Vasopressin V2 receptor it was 10000 nM.

For `CC1(C)[C@@H]2CC[C@@]1(CS(=O)(=O)N1CCC3(CCc4ccccc43)CC1)[C@@H](NC(=O)C(N)CC[N+](=O)[O-])C2` (some centres undefined), the IC50 is 330 nM at Oxytocin receptor, greater than 300 nM at Vasopressin V1 receptor and 3000 nM on Vasopressin V2 receptor.

`CC(C)C[C@H](N)C(=O)NC[C@@]1(O)C[C@H]2CC[C@]1(CS(=O)(=O)N1CCC3(C=Cc4ccccc43)CC1)C2(C)C`: the half-maximal inhibitory concentration (IC50) at Oxytocin receptor came out at 42 nM; at Vasopressin V1 receptor, 430 nM; at Vasopressin V2 receptor, 2200 nM.

Regarding `CC1(C)[C@@H]2CC[C@@]1(CS(=O)(=O)N1CCC3(C=Cc4ccccc43)CC1)[C@@](O)(CNC(=O)Cc1cccnc1)C2`, the IC50 at Oxytocin receptor is 53 nM; on Vasopressin V1 receptor it was 890 nM; on Vasopressin V2 receptor, 4500 nM.

Turning to `CC1(C)[C@@H]2CC[C@@]1(CS(=O)(=O)N1CCC3(CCc4ccccc43)CC1)[C@@H](N1C(=O)NC(CN)C1=O)C2` (some centres undefined), the figures for the IC50 at Oxytocin receptor, on Vasopressin V1 receptor and on Vasopressin V2 receptor were 35 nM, 490 nM and 2100 nM, respectively.

On to `CC1(C)[C@@H]2CC[C@@]1(CS(=O)(=O)N1CCC3(C=Cc4ccccc43)CC1)C1(CNC(=O)O1)C2` (some centres undefined), for which the IC50 on Oxytocin receptor was greater than 1000 nM; at Vasopressin V1 receptor, greater than 10000 nM; at Vasopressin V2 receptor, greater than 10000 nM.

For the compound `CC1(C)[C@@H]2CC[C@@]1(CS(=O)(=O)N1CCC3(CCc4ccccc43)CC1)[C@@H](NC(=O)C(CCS(C)(=O)=O)c1c[nH]cn1)C2` (single isomer, unassigned; isomer B), the IC50 at Oxytocin receptor is 11 nM; on Vasopressin V1 receptor, 2200 nM; at Vasopressin V2 receptor, 3300 nM.

Turning to `CNC1CCN([C@H]2C[C@H]3CC[C@]2(CS(=O)(=O)N2CCC4(CCc5ccccc54)CC2)C3(C)C)C1=O` (some centres undefined), the half-inhibitory concentration (IC50) on Oxytocin receptor was determined as 210 nM; at Vasopressin V1 receptor, 4700 nM; on Vasopressin V2 receptor, 12000 nM.

As for `CC1(C)[C@@H]2CC[C@@]1(CS(=O)(=O)N1CCC3(CCc4ccccc43)CC1)[C@@H](NC(=O)C(CCS(C)(=O)=O)NC(=O)CN)C2` (some centres undefined), the results for the IC50 on Oxytocin receptor, on Vasopressin V1 receptor and at Vasopressin V2 receptor were 4.1 nM, 440 nM and 1100 nM, respectively.

For the compound `CN(C)CC(=O)NCC(=O)N[C@H]1C[C@H]2CC[C@]1(CS(=O)(=O)N1CCC3(CCc4ccccc43)CC1)C2(C)C`, the IC50 at Oxytocin receptor was 61 nM; at Vasopressin V1 receptor, greater than 300 nM; on Vasopressin V2 receptor, 3000 nM.

With `CC(=O)N[C@@H]1C[C@H]2CC[C@]1(CS(=O)(=O)N1CCC3(CCc4ccccc43)CC1)C2(C)C`, the values for the IC50 on Oxytocin receptor, on Vasopressin V1 receptor and on Vasopressin V2 receptor were 1200 nM, 10000 nM and greater than 10000 nM, respectively.

As for `CC1(C)[C@@H]2CC[C@@]1(CS(=O)(=O)N1CCC3(CCc4ccccc43)CC1)[C@@H](N1C(=O)CC(CC(=O)O)C1=O)C2` (some centres undefined), the IC50 was 30 nM at Oxytocin receptor, 1600 nM on Vasopressin V1 receptor and 2500 nM at Vasopressin V2 receptor.

Take `CC1(C)[C@@H]2CC[C@@]1(CS(=O)(=O)N1CCC3(C=Cc4ccccc43)CC1)[C@@](O)(CCNC(=O)CC1CN3CCC1CC3)C2` (some centres undefined): the values for the IC50 on Oxytocin receptor, on Vasopressin V1 receptor and at Vasopressin V2 receptor were 100 nM, 640 nM and 6200 nM, respectively.

`CC1(C)[C@@H]2CC[C@@]1(CS(=O)(=O)N1CCC3(CCc4ccccc43)CC1)[C@@H](N1C(=O)CC(CC(=O)Nc3nn[nH]n3)C1=O)C2` (some centres undefined): the half-maximal inhibitory concentration (IC50) at Oxytocin receptor came to 13 nM; at Vasopressin V1 receptor it was 770 nM; on Vasopressin V2 receptor, 2400 nM.

Consider `CC1(C)[C@@H]2CC[C@@]1(CS(=O)(=O)N1CCC3(CCc4ccccc43)CC1)[C@@H](NC(=O)C(N)CCCO)C2` (some centres undefined), for which the results for the IC50 at Oxytocin receptor, at Vasopressin V1 receptor and at Vasopressin V2 receptor were 80 nM, 1700 nM and 6200 nM, respectively.

For the compound `CC1(C)[C@@H]2CC[C@@]1(CS(=O)(=O)N1CCC3(CCc4ccccc43)CC1)[C@@H](N1C(=O)NC(=O)C1=O)C2`, the IC50 at Oxytocin receptor was 180 nM; on Vasopressin V1 receptor, 9200 nM; on Vasopressin V2 receptor, 16000 nM.
